Results on 7 molecules are retold here after article PMC4586255 (DNA repair, 2010).

The subject of experiment [1] is PCNA replication foci in NIH3T3 cells. The experiment is classed as cell-based, murine. Conditions: for foci formation and co-localization with PCNA during S-phase: NIH3T3 cells co-transfected with CFP-PCNA, 24–48 h; for sub-cellular localization: NIH3T3 cells, confocal imaging; for Small foci (CFP-PCNA) / Large foci (CFP-PCNA) / Mid Foci (CFP-PCNA): CFP channel (CFP-PCNA) in cells co-expressing the hEXO1 protein, 50 co-transfected cells; for Small foci (CFP-PCNA): early S-phase foci; for Large foci (CFP-PCNA): late S-phase foci; for Mid Foci (CFP-PCNA): mid S-phase foci; for effect of expression on S-phase distribution: NIH3T3 cells co-expressing CFP-PCNA. In outline:
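Murine NIH3T3 cells were kept in DMEM with 10% FBS and penicillin/streptomycin at 37 °C, 10% CO₂. Cells (2*10⁵ per glass-bottom dish) were seeded 24 h before ExGen500 co-transfection with 3 μg total plasmid (CFP-PCNA plus YFP fusion). Confocal imaging at 24–48 h. Co-transfected cells were counted and binned by pattern, e.g. "no foci" (diffuse CFP-PCNA, diffuse nuclear YFP).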

The next experiment has as its system hMLH1. Put plainly: Interaction of hEXO1 variants with hMLH1. The format is binding, human. The note with it: GST-hMLH1 pull-down, 35S-labeled IVTT protein; Fig. S1.

Positions count from the first letter of the chain named. Names and notes keep the numbering of the source.

B1: YFP-hEXO1-S598X: COOH-terminally truncated version of YFP-hEXO1 (protein, UniProt Q9UQ84 1-597, looked up, fragment)
chain: MGIQGLLQFIKEASEPIHVRKYKGQVVAVDTYCWLHKGAIACAEKLAKGEPTDRYVGFCMKFVNMLLSHGIKPILVFDGCTLPSKKEVERSRRERRQANLLKGKQLLREGKVSEARECFTRSINITHAMAHKVIKAARSQGVDCLVAPYEADAQLAYLNKAGIVQAIITEDSDLLAFGCKKVILKMDQFGNGLEIDQARLGMCRQLGDVFTEEKFRYMCILSGCDYLSSLRGIGLAKACKVLRLANNPDIVKVIKKIGHYLKMNITVPEDYINGFIRANNTFLYQLVFDPIKRKLIPLNAYEDDVDPETLSYAGQYVDDSIALQIALGNKDINTFEQIDDYNPDTAMPAHSRSHSWDDKTCQKSANVSSIWHRNYSPRPESGTVSDAPQLKENPSTVGVERVISTKGLNLPRKSSIVKRPRSAELSEDDLLSQYSLSFTKKTKKNSSEGNKSLSFSEVFVPDLVNGPTNKKSVSTPPRTRNKFATFLQRKNEESGAVVVPGTRSRFFCSSDSTDCVSNKVSIQPLDETAVTDKENNLHESEYGDQEGKRLVDTDVARNSSDDIPNNHIPGDHIPDKATVFTDEESYSFESSKFTRTI
modifications: N-terminal YFP tag
Consider B1, for which, in experiment [1], the “foci formation and co-localization with PCNA during S-phase” value (“foci formation and co-localization” below) is given as “none of the variant proteins were able to form foci or co-localize with PCNA during S-phase”; the sub-cellular localization entry is “strictly nuclear”.

B2: YFP-hEXO1-C508X: COOH-terminally truncated version of YFP-hEXO1 (protein, UniProt Q9UQ84 1-507, looked up, fragment)
chain: MGIQGLLQFIKEASEPIHVRKYKGQVVAVDTYCWLHKGAIACAEKLAKGEPTDRYVGFCMKFVNMLLSHGIKPILVFDGCTLPSKKEVERSRRERRQANLLKGKQLLREGKVSEARECFTRSINITHAMAHKVIKAARSQGVDCLVAPYEADAQLAYLNKAGIVQAIITEDSDLLAFGCKKVILKMDQFGNGLEIDQARLGMCRQLGDVFTEEKFRYMCILSGCDYLSSLRGIGLAKACKVLRLANNPDIVKVIKKIGHYLKMNITVPEDYINGFIRANNTFLYQLVFDPIKRKLIPLNAYEDDVDPETLSYAGQYVDDSIALQIALGNKDINTFEQIDDYNPDTAMPAHSRSHSWDDKTCQKSANVSSIWHRNYSPRPESGTVSDAPQLKENPSTVGVERVISTKGLNLPRKSSIVKRPRSAELSEDDLLSQYSLSFTKKTKKNSSEGNKSLSFSEVFVPDLVNGPTNKKSVSTPPRTRNKFATFLQRKNEESGAVVVPGTRSRFF
modifications: N-terminal YFP tag
In the case of B2, in experiment [1], the “foci formation and co-localization” value is listed as “none of the variant proteins were able to form foci or co-localize with PCNA during S-phase”; the sub-cellular localization result is given as “strictly nuclear”.

B3: YFP-hEXO1-Q788A;L791A: PIP-box mutant of YFP-hEXO1 (protein, UniProt Q9UQ84 1-846, looked up, variant Q788A L791A)
Exonuclease 1: MGIQGLLQFIKEASEPIHVRKYKGQVVAVDTYCWLHKGAIACAEKLAKGEPTDRYVGFCMKFVNMLLSHGIKPILVFDGCTLPSKKEVERSRRERRQANLLKGKQLLREGKVSEARECFTRSINITHAMAHKVIKAARSQGVDCLVAPYEADAQLAYLNKAGIVQAIITEDSDLLAFGCKKVILKMDQFGNGLEIDQARLGMCRQLGDVFTEEKFRYMCILSGCDYLSSLRGIGLAKACKVLRLANNPDIVKVIKKIGHYLKMNITVPEDYINGFIRANNTFLYQLVFDPIKRKLIPLNAYEDDVDPETLSYAGQYVDDSIALQIALGNKDINTFEQIDDYNPDTAMPAHSRSHSWDDKTCQKSANVSSIWHRNYSPRPESGTVSDAPQLKENPSTVGVERVISTKGLNLPRKSSIVKRPRSAELSEDDLLSQYSLSFTKKTKKNSSEGNKSLSFSEVFVPDLVNGPTNKKSVSTPPRTRNKFATFLQRKNEESGAVVVPGTRSRFFCSSDSTDCVSNKVSIQPLDETAVTDKENNLHESEYGDQEGKRLVDTDVARNSSDDIPNNHIPGDHIPDKATVFTDEESYSFESSKFTRTISPPTLGTLRSCFSWSGGLGDFSRTPSPSPSTALQQFRRKSDSPTSLPENNMSDVSQLKSEESSDDESHPLREEACSSQSQESGEFSLQSSNASKLSQCSSKDSDSEESDCNIKLLDSQSDQTSKLRLSHFSKKDTPLRNKVPGLYKSSSADSLSTTKIKPLGPARASGLSKKPASIQKRKHHNAENKPGLAIKANELWKNFGFKKDSEKLPPCKKPLSPVRDNIQLTPEAEEDIFNKPECGRVQRAIFQ
modifications: N-terminal YFP tag
B3: in experiment [1], the “Small foci (CFP-PCNA)” value was 22%, the “Large foci (CFP-PCNA)” value is listed as 8%, the “Mid Foci (CFP-PCNA)” value was determined as 18% and the “effect of expression on S-phase distribution” value (from here on “effect of expression”) is “no adverse effects on S-phase distribution”. Further, the “foci formation and co-localization” value in experiment [1] was “unable to form nuclear foci and does not co-localize with PCNA, at any time point during S-phase”.

B4: YFP-hEXO1-Q285A;F288A: putative PIP-box substitution variant of YFP-hEXO1 (protein, UniProt Q9UQ84 1-846, looked up, variant Q285A F288A)
Exonuclease 1: B3 Exonuclease 1 with Q285A, F288A, A788Q, A791L
modifications: YFP tag
Take B4: in experiment [1], the “Small foci (CFP-PCNA)” value was 34%, the “Large foci (CFP-PCNA)” value is 0%, the “Mid Foci (CFP-PCNA)” value came to 0% and the “effect of expression” value is recorded as “unable to detect replication foci in late S-phase”. For the same molecule, the “foci formation and co-localization” value in experiment [1] is given as “to some extent are able to form S-phase foci in co-localization with PCNA”.

B5: YFP-hEXO1-Q154A;Y157A: putative PIP-box substitution variant of YFP-hEXO1 (protein, UniProt Q9UQ84 1-846, looked up, variant Q154A Y157A)
Exonuclease 1: B3 Exonuclease 1 with Q154A, Y157A, A788Q, A791L
modifications: N-terminal YFP tag
For the molecule B5, in experiment [1], the “Small foci (CFP-PCNA)” value was found to be 28%, the “Large foci (CFP-PCNA)” value came out at 0%, the “Mid Foci (CFP-PCNA)” value is 4% and the “effect of expression” value was “unable to detect replication foci in late S-phase”. In experiment [1], the “foci formation and co-localization” value was “to some extent are able to form S-phase foci in co-localization with PCNA”.

B6: hMLH1: fusion protein, CFP or YFP tagged MMR protein (protein)
chain: MSFVAGVIRRLDETVVNRIAAGEVIQRPANAIKEMIENCLDAKSTSIQVIVKEGGLKLIQIQDNGTGIRKEDLDIVCERFTTSKLQSFEDLASISTYGFRGEALASISHVAHVTITTKTADGKCAYRASYSDGKLKAPPKPCAGNQGTQITVEDLFYNIATRRKALKNPSEEYGKILEVVGRYSVHNAGISFSVKKQGETVADVRTLPNASTVDNIRSIFGNAVSRELIEIGCEDKTLAFKMNGYISNANYSVKKCIFLLFINHRLVESTSLRKAIETVYAAYLPKNTHPFLYLSLEISPQNVDVNVHPTKHEVHFLHEESILERVQQHIESKLLGSNSSRMYFTQTLLPGLAGPSGEMVKSTTSLTSSSTSGSSDKVYAHQMVRTDSREQKLDAFLQPLSKPLSSQPQAIVTEDKTDISSGRARQQDEEMLELPAPAEVAAKNQSLEGDTTKGTSEMSEKRGPTSSNPRKRHREDSDVEMVEDDSRKEMTAACTPRRRIINLTSVLSLQEEINEQGHEVLREMLHNHSFVGCVNPQWALAQHQTKLYLLNTTKLSEELFYQILIYDFANFGVLRLSEPAPLFDLAMLALDSPESGWTEEDGPKEGLAEYIVEFLKKKAEMLADYFSLEIDEEGNLIGLPLLIDNYVPPLEGLPIFILRLATEVNWDEEKECFESLSKECAMFYSIRKQYISEESTLSGQQSEVPGSIPNSWKWTVEHIVYKALRSHILPPKHFTEDGNILQLANLPDLYKVFERC
modifications: left off: GST, end not stated, kept
Turning to B6, in experiment [1], the “foci formation and co-localization” value is listed as “unable to observe CFP-PCNA co-localized YFP-hMLH1 foci”.

B7: hEXO1-S702X; Δ423–507: truncated from amino acid 702 with internal deletion between amino acids 423 and 507; depleted of two hMLH1 interaction regions (protein)
chain: MGIQGLLQFIKEASEPIHVRKYKGQVVAVDTYCWLHKGAIACAEKLAKGEPTDRYVGFCMKFVNMLLSHGIKPILVFDGCTLPSKKEVERSRRERRQANLLKGKQLLREGKVSEARECFTRSINITHAMAHKVIKAARSQGVDCLVAPYEADAQLAYLNKAGIVQAIITEDSDLLAFGCKKVILKMDQFGNGLEIDQARLGMCRQLGDVFTEEKFRYMCILSGCDYLSSLRGIGLAKACKVLRLANNPDIVKVIKKIGHYLKMNITVPEDYINGFIRANNTFLYQLVFDPIKRKLIPLNAYEDDVDPETLSYAGQYVDDSIALQIALGNKDINTFEQIDDYNPDTAMPAHSRSHSWDDKTCQKSANVSSIWHRNYSPRPESGTVSDAPQLKENPSTVGVERVISTKGLNLPRKSSIVKRPRSCSSDSTDCVSNKVSIQPLDETAVTDKENNLHESEYGDQEGKRLVDTDVARNSSDDIPNNHIPGDHIPDKATVFTDEESYSFESSKFTRTISPPTLGTLRSCFSWSGGLGDFSRTPSPSPSTALQQFRRKSDSPTSLPENNMSDVSQLKSEESSDDESHPLREEACSSQSQESGEFSLQSSNASKLSQCSSKDSD
modifications: 35S-cysteine label
In the case of B7, the hMLH1 interaction result in the experiment on hMLH1 is given as “incapable of hMLH1 interaction”.
